In data set [1] the test system is Murine hepatitis virus. Kind of data set: Antiviral activity against Murine hepatitis virus JHM infected in mouse DBT cells assessed as reduction in N-protein expression at 0.2 to 2 uM pre-treated 1 hr before virus infection and measured 24 hrs post infection by immunofluorescent assay. Type of data set: functional, organism-based. The essentials: (§1)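 DBT murine astrocytoma cells in DMEM/10% heat-inactivated FBS, seeded 2.8 × 10⁵ cells/well the day before infection. Medium switched to DMEM/2% FBS, compound added 1 h before MHV-JHM infection at MOI 0.005. Cytopathic effect viewed by phase contrast and N protein by immunofluorescence at 24 hpi.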

In data set [2] the test system is MCF7. Put plainly: Growth inhibition of human MCF7 cells. The class given is functional. The essentials: (§2)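 Cells seeded per well: NUGC-3 4500, HONE-1 6000, MCF-7 6500, NCI-H460 2500, HepG2 10000, A549 5000; A549 grown in RPMI 1640 with 2 g/L NaHCO₃, 2 mM L-glutamine and 10% FBS. GI₅₀ = concentration giving 50% growth inhibition, mean of at least three experiments each in duplicate. Paclitaxel served as positive control.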

The next data set relates to NUGC-3. Put plainly: Growth inhibition of human NUGC3 cells. The class given is functional. An outline of the steps:
as §2

Data set [3] relates to NCI-H460. Kind of data set: Induction of c-Jun protein accumulation in human NCI-H460 cells incubated for 24 hrs by Western blotting. Type of data set: functional, cell-based.
Data set [4] relates to RAW264.7. Put plainly: Reduction in LPS/INFgamma-induced iNOS protein expression in mouse RAW264.7 cells incubated for 20 hrs by Western blotting. Type of data set: functional, cell-based. An outline of the steps:
(§3)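 LPS/IFNγ-stimulated RAW264.7 cells treated with compound for 20 h. iNOS, COX-2 and GAPDH detected by Western blot; representative of at least three independent experiments.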
A general note: Immunoblotting shows a protein as a band on a membrane.

Data set [5] has as its system Transmissible gastroenteritis virus. Put plainly: Antiviral activity against Transmissible gastroenteritis virus infected in ST cells assessed as reduction in N-protein expression pre-treated before virus infection measured 16 hrs post virus infection by Western blotting. Type of data set: functional, organism-based. An outline of the steps: (§4)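 ST cells pretreated with compound, then infected with TGEV. Western blot for nucleocapsid (N) protein, caspase 3 (cleavage of procaspase 3) and GAPDH at 16 hpi. Representative of at least three independent experiments.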

Data set [6] deals with Murine hepatitis virus. Kind of data set: Antiviral activity against Murine hepatitis virus JHM infected in mouse DBT cells assessed as reduction in virus-induced cytopathic effect at 0.2 to 2 uM pre-treated 1 hr before virus infection and measured 24 hrs post infection by phase contrast microscopy. Type of data set: functional, organism-based. An outline of the steps:
as §1

Data set [7] concerns NCI-H460. Put plainly: Down regulation of cyclin A2 expression in human NCI-H460 cells incubated for 24 hrs by Western blotting. The class given is functional, cell-based.
Data set [8] concerns RAW264.7. Kind of data set: Reduction in LPS/INFgamma-induced COX2 protein expression in mouse RAW264.7 cells incubated for 20 hrs by Western blotting. Type of data set: functional, cell-based. The essentials:
as §3

The test system of data set [9] is A549. Put plainly: Induction of c-Jun protein accumulation in human A549 cells incubated for 24 hrs by Western blotting. The class given is functional, cell-based.
Data set [10] in a line: Oral bioavailability in Sprague-Dawley rat at 3 mg/kg by HPLC-MS method. The settings on record: in vivo. Type of data set: ADME, organism-based. An outline of the steps: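 Male rats (330−380 g, 9−10 weeks), jugular vein cannula implanted 1 day before, fasted. 3 mg/kg given iv or orally (n = 3) in DMA/PEG400 30/70 v/v. Blood (150 μL) drawn at 0, 2, 5 (iv only), 15, 30 min and 1, 2, 4, 6, 8, 12, 24 h; plasma analysed by HPLC-MS; noncompartmental analysis.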

Data set [11] can be described thus: Solubility in DMSO. The class given is physicochemical. The essentials: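 Compound dissolved in DMSO with sonication; maximal volume before precipitation measured and used to calculate saturation solubility.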
A short description of data set [12]: Solubility in DMA. Type of data set: physicochemical.
The test system of data set [13] is Transmissible gastroenteritis virus. Kind of data set: Antiviral activity against Transmissible gastroenteritis virus infected in ST cells pre-treated 2 hrs before virus infection measured 6 hrs post virus infection by immunofluorescent assay. Type of data set: functional, organism-based. The following applies: Alphacoronavirus 1, ST. The essentials: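 ST cells, with or without 2 h compound pretreatment (10 concentrations), infected with TGEV at MOI 10. Immunofluorescence with anti-spike and anti-nucleocapsid antibodies at 6 hpi. EC50 from dose–response curves, mean of at least three experiments, each in duplicate.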

The next data set deals with SF-268. Kind of data set: Growth inhibition of human SF268 cells. Type of data set: functional. The essentials:
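SF-268 glioblastoma cells seeded 7500 cells/well in 96-well plates; growth inhibition measured with compound. GI50 as mean of at least three experiments, each in duplicate; paclitaxel positive control.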

In data set [14] the test system is NCI-H460. Put plainly: Growth inhibition of human NCI-H460 cells. The class given is functional. The essentials:
as §2

Data set [15] relates to MCF7. Kind of data set: Induction of c-Jun protein accumulation in human MCF7 cells incubated for 24 hrs by Western blotting. The class given is functional, cell-based.
In data set [16] the test system is A549. Kind of data set: Down regulation of cyclin A2 expression in human A549 cells incubated for 24 hrs by Western blotting. Type of data set: functional, cell-based.
The subject of data set [17] is Transmissible gastroenteritis virus. Kind of data set: Antiviral activity against Transmissible gastroenteritis virus infected in ST cells assessed as reduction in caspase-3 activation pre-treated before virus infection measured 16 hrs post virus infection by Western blotting. The class given is functional, organism-based. An outline of the steps: as §4
Data set [18] can be described thus: Growth inhibition of human HONE1 cells. Type of data set: functional. An outline of the steps:
as §2

The test system of data set [19] is RAW264.7. Kind of data set: Antiinflammatory activity in mouse RAW264.7 cells assessed as inhibition of LPS-induced nitric oxide production incubated for 18 hrs by nitrate/nitrite assay. The class given is functional, cell-based. The settings on record: RAW264.7, 18 h. An outline of the steps:
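RAW264.7 seeded 65000 cells/well, cultured 24 h, then medium replaced with complete medium containing IFNγ (20 ng/mL)/LPS (5 μg/mL) plus compound at various concentrations for 18 h; nitric oxide measured by Nitrate/Nitrite kit. EC50 as mean of at least three experiments, each in duplicate.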

The nature of data set [20]: Cytotoxicity against mouse RAW264.7 cells. Type of data set: cell-based. An outline of the steps: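 RAW264.7 cells stimulated with LPS/IFNγ and compound-treated in parallel with the NO assay; CC50 taken as concentration giving 50% inhibition of cell growth. Mean of at least three experiments, each in duplicate.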
Data set [21] has as its system MCF7. Put plainly: Down regulation of cyclin A2 expression in human MCF7 cells incubated for 24 hrs by Western blotting. Type of data set: functional, cell-based.
A short description of data set [22]: Apparent elimination half life in Sprague-Dawley rat at 1.5 mg/kg, po by HPLC-MS method. The class given is ADME, organism-based. Also on record: dose 1.5 mg/kg, route oral. The settings on record: in vivo, read-out: betat1/2(app) (converted). An outline of the steps: (§5)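 Male rats (330−380 g, 9−10 weeks old) fitted with a jugular vein cannula 1 day before dosing and fasted; 1.5 mg/kg given iv or orally in DMA/PEG400 (50/50, v/v), n = 3. Blood (150 μL) drawn at 0, 2, 5 (iv only), 15, 30 min and 1, 2, 4, 6, 8, 12, 24 h. Plasma analysed by HPLC-MS; parameters by noncompartmental analysis.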

Data set [23] in a line: Cmax in Sprague-Dawley rat at 1.5 mg/kg, po by HPLC-MS method. Type of data set: ADME, organism-based. Also on record: dose 1.5 mg/kg, route oral. The following applies: in vivo. The essentials: as §5
Data set [24] can be described thus: Tmax in Sprague-Dawley rat at 1.5 mg/kg, po by HPLC-MS method. Also noted: dose 1.5 mg/kg, route oral. The following applies: in vivo. The class given is ADME, organism-based. An outline of the steps: as §5
A short description of data set [25]: Volume of distribution at steady state in Sprague-Dawley rat at 1.5 mg/kg, iv by HPLC-MS method. Type of data set: ADME, organism-based. Also noted: dose 1.5 mg/kg, route intravenous. The settings on record: in vivo, read-out: Vdss. The essentials:
as §5

Data set [26] is described as follows: AUC (0 to infinity) in Sprague-Dawley rat at 1.5 mg/kg, po by HPLC-MS method. Type of data set: ADME, organism-based. Also noted: time infinity, dose 1.5 mg/kg, route oral. The settings on record: plasma. The essentials: as §5
A short description of data set [27]: Clearance in Sprague-Dawley rat at 1.5 mg/kg, iv by HPLC-MS method. The following applies: in vivo. Also noted: dose 1.5 mg/kg, route intravenous. The class given is ADME, organism-based. The essentials: as §5
Data set [28] can be described thus: Apparent elimination half life in Sprague-Dawley rat at 1.5 mg/kg, iv by HPLC-MS method. The settings on record: in vivo, read-out: betat1/2(app) (converted). Also noted: dose 1.5 mg/kg, route intravenous. Type of data set: ADME, organism-based. The essentials:
as §5

The nature of data set [29]: Oral bioavailability in Sprague-Dawley rat at 1.5 mg/kg by HPLC-MS method. Type of data set: ADME, organism-based. The settings on record: in vivo. An outline of the steps:
as §5

Data set [30] is described as follows: AUC (0 to infinity) in Sprague-Dawley rat at 1.5 mg/kg, iv by HPLC-MS method. Type of data set: ADME, organism-based. Also on record: time infinity, dose 1.5 mg/kg, route intravenous. The settings on record: plasma. The essentials:
as §5

The record followed here is ChEMBL document CHEMBL2177013, “Synthesis and biological evaluation of tylophorine-derived dibenzoquinolines as orally active agents: exploration of the role of tylophorine e ring on biological activity” (J Med Chem, 2012).

Converted amounts (≈) assume the structure as drawn. The source made the active and inactive calls. The rule behind the calls is not given here.

One may read the GI50 as the concentration at which growth is held to half of that of the control. A higher GI50 goes with less potent growth inhibition. As a reminder, the bioavailability is the share of a dose that reaches the circulation, judged against a reference dose that is usually intravenous. One may read the solubility as how much of the substance goes into solution per volume. A low value points to a poorly soluble substance. The term EC50 denotes the concentration needed to bring the measured effect to its halfway point. One may read the CC50 as the concentration at which the toxic effect on the cells reaches its halfway point. Read a high CC50 as lower toxicity to the cells. For `COc1cc2c3c(c4cc(OC)c(OC)cc4c2cc1OC)CN1CCC[C@@H]1C3` [TYLOPHORINE], the outcome (in the data set on Murine hepatitis virus [1]; in the data set on NCI-H460 [3]; with RAW264.7 [4]; in [5]; in the data set with Murine hepatitis virus [6]; with NCI-H460 [7]) was Active. For the same molecule, the result (with RAW264.7 [8]; in the data set with A549 [9]; with MCF7 [15]; with A549 [16]; in data set [17]; with MCF7 [21]) was Active. Besides, the GI50 in the data set with MCF7 [2] worked out at 240 nM; in the data set on NUGC-3 it was 190 nM; in the data set on SF-268 it was 270 nM; in the data set with NCI-H460 [14], 230 nM; in data set [18], 270 nM. The bioavailability in [10] was 66%. The solubility in data set [11] was 10 mM (≈ 3930 µg/mL); in data set [12], “soluble”. Further, the concentration giving a half-maximal response (EC50) in [13] was 80 nM; with RAW264.7 [19] it was 270 nM. The CC50 in data set [20] was 1240 nM.

Usually Cmax stands for the peak of the concentration-time curve. Broadly, the Tmax is the time at which the peak concentration occurs. In general, AUC(0-inf) refers to total exposure, with the tail of the curve extrapolated. Higher therefore signals high exposure. As usually defined, the clearance is the volume of plasma or blood freed of the substance per unit of time. Low values mean inefficient removal, high ones efficient removal. For `COc1cc2c(cc1OC)[C@@H]1[C@@H](O)[C@@H]3CCC(=O)N3C[C@@H]1c1cc(OC)c(OC)cc1-2` [TYLOPHOVATINE C], the half-life in data set [22] was 7.6 h; in [28], 4.6 h. This molecule displayed a Cmax in data set [23] of 39 ng/mL. Also, the Tmax in data set [24] came to 4.3 h. The Vd in data set [25] came out at 12.4 L/kg. For the same molecule, the area under the curve AUC(0-inf) in data set [26] worked out at 453 ng·h/mL; in [30] it was 448 ng·h/mL. The clearance in data set [27] is 37.6 mL/min/kg. Besides, the bioavailability in [29] was 54.3%.
